Measurements reported in ChEMBL document CHEMBL1150162, “Antimicrobial activities of naphthazarins from Arnebia euchroma” (2002).
In brackets after ≈: the same amount, converted by molar mass. Activity calls are given as the source filed them. No cut-off for these calls is given here.

Experiments:
Enterococcus faecium [1] = test: Ratio of MBC to MIC for vancomycin-resistant Enterococcus faecium F935 expressing VanA; assay type: functional
Staphylococcus aureus [2] = test: Antibacterial activity against Staphylococcus aureus after 24 hrs by broth microdilution method; assay type: functional
Summary of the method: (§1)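 2-fold serial dilutions of test agent in […], DMSO under 5% final. Inoculum about 5 × 10^5 CFU/mL, confirmed by LB agar plating. Incubated 24 h at 35 °C in ambient air. MIC is the lowest concentration with no visible growth. Three repeats; oxacillin, vancomycin and chloramphenicol as positive controls.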

Enterococcus faecalis [3] = test: Ratio of MBC to MIC for Enterococcus faecalis; assay type: functional
Staphylococcus aureus [4] = test: Ratio of MBC to MIC for Staphylococcus aureus; assay type: functional
OVCAR-3 = test: Cytotoxicity against human OVCAR-3 cells after 48 hrs by MTT assay; assay type: functional; settings: OVCAR-3, 48 h, read-out: CD50 (the source's name)
Summary of the method: (§2)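 Cells seeded at 5 × 10^3 per well, grown 24 h, then given 2-fold dilutions of sample for 48 h. Medium replaced with serum-free medium, MTT added (5 mg/mL stock) for 2 h at 37 °C, formazan dissolved in DMSO, OD read at 550 nm. CD50 is the concentration giving 50% reduction in net cell increase. Quadruplicate, repeated at least twice.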

Enterococcus faecalis [5] = test: Antibacterial activity against Enterococcus faecalis after 48 hrs by broth microdilution method; assay type: functional
Enterococcus faecium [6] = test: Antibacterial activity against vancomycin-resistant Enterococcus faecium F935 expressing VanA after 48 hrs by broth microdilution method; assay type: functional
Escherichia coli = test: Antibacterial activity against Escherichia coli up to 100 ug/mL after 24 hrs by broth microdilution method; assay type: functional, organism-based
Summary of the method: (§3)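 Broth microdilution with 2-fold serial dilutions in LB broth, compounds from DMSO stocks (DMSO below 5% final), inoculum about 5 × 10^5 CFU/mL. Incubated 24 h at 35 °C in ambient air. MIC is the lowest concentration with no visible growth. Experiments repeated three times.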

HepG2 = test: Cytotoxicity against human HepG2 cells after 48 hrs by MTT assay; assay type: functional; settings: HepG2, 48 h, read-out: CD50 (the source's name); summary of the method: as §2
Staphylococcus aureus [7] = test: Antibacterial activity against methicillin-resistant Staphylococcus aureus 8-8S after 48 hrs by broth microdilution method; assay type: functional
Enterococcus faecalis [8] = test: Antibacterial activity against Enterococcus faecalis after 24 hrs by broth microdilution method; assay type: functional
Summary of the method: (§4)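 2-fold serial dilutions of test agent in LB broth, DMSO under 5% final. Inoculum about 5 × 10^5 CFU/mL, confirmed by LB agar plating. Incubated 24 h at 35 °C in ambient air. MIC is the lowest concentration with no visible growth. Three repeats; oxacillin, vancomycin and chloramphenicol as positive controls.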

Enterococcus faecalis [9] = test: Antibacterial activity against vancomycin-resistant Enterococcus faecalis CKU-17 expressing VanB after 24 hrs by broth microdilution method; assay type: functional; settings: CKU-17, 24 h; summary of the method: as §4
Pseudomonas aeruginosa = test: Antibacterial activity against Pseudomonas aeruginosa up to 100 ug/mL after 24 hrs by broth microdilution method; assay type: functional, organism-based; summary of the method: as §3
Staphylococcus aureus [10] = test: Antibacterial activity against Staphylococcus aureus after 48 hrs by broth microdilution method; assay type: functional
Enterococcus faecium [11] = test: Antibacterial activity against vancomycin-resistant Enterococcus faecium F935 expressing VanA after 24 hrs by broth microdilution method; assay type: functional; settings: F935, 24 h; summary of the method: as §4
Enterococcus faecalis [12] = test: Antibacterial activity against vancomycin-resistant Enterococcus faecalis CKU-17 expressing VanB after 48 hrs by broth microdilution method; assay type: functional
HeLa = test: Cytotoxicity against human HeLa cells after 48 hrs by MTT assay; assay type: functional; settings: read-out: CD50 (the source's name); summary of the method: as §2
Staphylococcus aureus [13] = test: Antibacterial activity against methicillin-resistant Staphylococcus aureus 8-8S after 24 hrs by broth microdilution method; assay type: functional; summary of the method: as §1

SMILES	Ratio (Enterococcus faecium [1])	MIC (Staphylococcus aureus [2]) [µg/mL]	Ratio (Enterococcus faecalis [3])	Ratio (Staphylococcus aureus [4])	CC50 (OVCAR-3) [µg/mL]	MBC (Enterococcus faecalis [5])	MBC (Enterococcus faecium [6]; F935, 48 h) [µg/mL]	Activity (Escherichia coli)	CC50 (HepG2) [µg/mL]	MBC (Staphylococcus aureus [7])	MIC (Enterococcus faecalis [8]) [µg/mL]	MIC (Enterococcus faecalis [9]) [µg/mL]	Activity (Pseudomonas aeruginosa)	MBC (Staphylococcus aureus [10]) [µg/mL]	MIC (Enterococcus faecium [11]) [µg/mL]	MBC (Enterococcus faecalis [12]; CKU-17, 48 h) [µg/mL]	CC50 (HeLa) [µg/mL]	MIC (Staphylococcus aureus [13]) [µg/mL]	MBC (Enterococcus faecium [6])	MBC (Enterococcus faecalis [12])
CC[C@H](C)C(=O)O[C@@H](CC=C(C)C)C1=CC(=O)c2c(O)ccc(O)c2C1=O	<=2	0.78 (≈ 2.09 µM)	<=2	<=2	0.6 (≈ 1.61 µM)	3.13 µg/mL (≈ 8.4 µM)	3.13 (≈ 8.4 µM)	inactive	0.6 (≈ 1.61 µM)	1.56 µg/mL (≈ 4.19 µM)	1.56 (≈ 4.19 µM)	1.56 (≈ 4.19 µM)	inactive	0.78 (≈ 2.09 µM)	1.56 (≈ 4.19 µM)	3.13 (≈ 8.4 µM)	0.8 (≈ 2.15 µM)	1.56 (≈ 4.19 µM)	–	–
O=C(N[C@H](CO)[C@H](O)c1ccc([N+](=O)[O-])cc1)C(Cl)Cl [CHLORAMPHENICOL]	–	–	–	–	–	inactive	–	–	–	–	6.25 (≈ 19.3 µM)	6.25 (≈ 19.3 µM)	–	–	6.25 (≈ 19.3 µM)	–	–	–	inactive	inactive
CC(C)=CC[C@H](O)C1=CC(=O)c2c(O)ccc(O)c2C1=O [ALKANNIN]	<=2	6.25 (≈ 21.7 µM)	<=2	<=2	0.8 (≈ 2.77 µM)	50 µg/mL (≈ 173 µM)	50 (≈ 173 µM)	inactive	1 (≈ 3.47 µM)	12.5 µg/mL (≈ 43.4 µM)	50 (≈ 173 µM)	25 (≈ 86.7 µM)	inactive	12.5 (≈ 43.4 µM)	50 (≈ 173 µM)	50 (≈ 173 µM)	0.8 (≈ 2.77 µM)	6.25 (≈ 21.7 µM)	–	–
CC(C)=CC[C@H](OC(=O)/C=C/c1ccc2c(c1)OCO2)C1=CC(=O)c2c(O)ccc(O)c2C1=O	–	50 (≈ 108 µM)	–	–	1 (≈ 2.16 µM)	> 100 µg/mL	50 (≈ 108 µM)	inactive	2.1 (≈ 4.54 µM)	50 µg/mL (≈ 108 µM)	100 (≈ 216 µM)	50 (≈ 108 µM)	inactive	100 (≈ 216 µM)	50 (≈ 108 µM)	50 (≈ 108 µM)	1.5 (≈ 3.24 µM)	50 (≈ 108 µM)	–	–
CC(C)=CC[C@@H](O)C1=CC(=O)c2c(O)ccc(O)c2C1=O [SHIKONIN]	<=2	6.25 (≈ 21.7 µM)	<=2	<=2	–	50 µg/mL (≈ 173 µM)	50 (≈ 173 µM)	inactive	–	12.5 µg/mL (≈ 43.4 µM)	50 (≈ 173 µM)	25 (≈ 86.7 µM)	inactive	12.5 (≈ 43.4 µM)	50 (≈ 173 µM)	50 (≈ 173 µM)	–	6.25 (≈ 21.7 µM)	–	–
CC(C)=CC[C@H](OC(=O)/C=C/c1ccccc1)C1=CC(=O)c2c(O)ccc(O)c2C1=O [CINNAMOYL ALKANNIN]	–	50 (≈ 119 µM)	–	–	2.4 (≈ 5.74 µM)	> 100 µg/mL	100 (≈ 239 µM)	inactive	3.8 (≈ 9.08 µM)	> 100 µg/mL	100 (≈ 239 µM)	25 (≈ 59.7 µM)	inactive	100 (≈ 239 µM)	25 (≈ 59.7 µM)	100 (≈ 239 µM)	3.6 (≈ 8.6 µM)	50 (≈ 119 µM)	–	–
Cc1onc(-c2ccccc2)c1C(=O)N[C@@H]1C(=O)N2[C@@H]1SC(C)(C)[C@@H]2C(=O)O [OXACILLIN]	–	0.39 (≈ 0.971 µM)	–	–	–	50 µg/mL (≈ 125 µM)	–	–	–	inactive	25 (≈ 62.3 µM)	> 100	–	0.39 (≈ 0.971 µM)	> 100	–	–	> 100	inactive	inactive
CC[C@@H](C)C(=O)O[C@@H](CC=C(C)C)C1=CC(=O)c2c(O)ccc(O)c2C1=O	<=2	1.56 (≈ 4.19 µM)	<=2	<=2	1.7 (≈ 4.56 µM)	6.25 µg/mL (≈ 16.8 µM)	6.25 (≈ 16.8 µM)	inactive	5 (≈ 13.4 µM)	3.13 µg/mL (≈ 8.4 µM)	3.13 (≈ 8.4 µM)	3.13 (≈ 8.4 µM)	inactive	1.56 (≈ 4.19 µM)	3.13 (≈ 8.4 µM)	6.25 (≈ 16.8 µM)	3.9 (≈ 10.5 µM)	3.13 (≈ 8.4 µM)	–	–
CN[C@H](CC(C)C)C(=O)N[C@H]1C(=O)N[C@@H](CC(N)=O)C(=O)N[C@H]2C(=O)N[C@H]3C(=O)N[C@H](C(=O)N[C@H](C(=O)O)c4cc(O)cc(O)c4-c4cc3ccc4O)[C@H](O)c3ccc(c(Cl)c3)Oc3cc2cc(c3O[C@@H]2O[C@H](CO)[C@@H](O)[C@H](O)[C@H]2O[C@H]2C[C@](C)(N)[C@H](O)[C@H](C)O2)Oc2ccc(cc2Cl)[C@H]1O [VANCOMYCIN]	–	1.56 (≈ 1.08 µM)	–	–	–	inactive	–	–	–	1.56 µg/mL (≈ 1.08 µM)	3.13 (≈ 2.16 µM)	> 100	–	1.56 (≈ 1.08 µM)	> 100	–	–	1.56 (≈ 1.08 µM)	inactive	inactive
CC(=O)O[C@H](CC=C(C)C)C1=CC(=O)c2c(O)ccc(O)c2C1=O [ACETYLSHIKONIN]	<=2	1.56 (≈ 4.72 µM)	<=2	<=2	–	3.13 µg/mL (≈ 9.48 µM)	6.25 (≈ 18.9 µM)	inactive	–	1.56 µg/mL (≈ 4.72 µM)	3.13 (≈ 9.48 µM)	6.25 (≈ 18.9 µM)	inactive	1.56 (≈ 4.72 µM)	6.25 (≈ 18.9 µM)	6.25 (≈ 18.9 µM)	–	1.56 (≈ 4.72 µM)	–	–
